Results from different studies.
Target: Cyclin-dependent kinase 11B (CDK11B, Homo sapiens, UniProt P21127)
Method: competition with immobilised ligand

CC1=C(C#N)C(c2ccc3c(c2)c(NC(=O)c2ccccc2C)nn3C)C(C#N)=C(C)N1 — remaining binding (cell-free assay; 1 µM): 100%
Cc1cnc(Nc2ccc(C(=O)N3CCC(N4CCCC4)CC3)cc2)nc1-c1cc2ccccc2s1 — remaining binding (binding; 1 µM): 100%
Cc1c(NC(=O)c2cc(C(N)=O)nc3cc(F)ccc23)c(C(F)(F)F)nn1Cc1ccc(C#N)cc1 — remaining binding (cell-free assay; 1 µM): 94%
CN(CCCC(F)(F)F)c1nccc(-c2cnn3ncccc23)n1 — remaining binding (binding; 1 µM): 94%
O=C(NC[C@@H]1[C@H]2CN(C(=O)OCc3cc(C(F)(F)F)cc(C(F)(F)F)c3)C[C@@H]12)c1ccc2[nH]nnc2c1 — remaining binding (cell-free assay; 1 µM): 100%
O=C(NCCCN1CCOCC1)c1ccc(Nc2ncc(Cl)c(-c3ccc(Cl)s3)n2)cc1 — remaining binding (binding; 1 µM): 33%
COc1cnc(Nc2cccc(S(N)(=O)=O)c2)nc1N1CCN(c2ccccc2)CC1 — remaining binding (binding; 1 µM): 99%
O=C(c1ccc(Nc2nccc(-c3cc4ccccc4s3)n2)cc1)N1CCC(N2CCCC2)CC1 — remaining binding (binding; 1 µM): 71%
CCN1CCN(Cc2ccc(C(=O)Nc3ccc(C)c(Oc4ccc5c(c4)CC(=O)N5)c3)cc2C(F)(F)F)CC1 — remaining binding (binding; 1 µM): 100%
Cc1nc(Cc2cccc(C(F)(F)F)c2)sc1-c1ccc(C(N)=O)nc1 — remaining binding (cell-free assay; 1 µM): 97%
CC1CCCN1c1nccc(-c2cnn3ncccc23)n1 (stereo not drawn) — remaining binding (binding; 1 µM): 100%
C[C@@H](c1ccc(-n2cnc3c(N)ncnc32)cc1)N1CCc2nn(C)c(Cc3ccccc3)c2C1=O — remaining binding (binding; 0.1 µM): 86%
C[C@@H]1CCN(c2nccc(-c3cnn4ncccc34)n2)C1 — remaining binding (binding; 1 µM): 97%
O=C(NCC1CCOCC1)c1n[nH]cc1NC(=O)c1c(F)cccc1F — remaining binding (binding; 1 µM): 96%
CN(C)c1nccc(-c2cnn3ncccc23)n1 — remaining binding (binding; 1 µM): 100%
COc1cnc(Nc2cccc(S(N)(=O)=O)c2)nc1N1CCN(c2ccccc2)C(=O)C1 — remaining binding (binding; 1 µM): 100%
N[C@@H]1CCN(c2nccc(-c3cnn4ncccc34)n2)C1 — remaining binding (binding; 1 µM): 100%
COc1ccc2cc(OCC3(C(=O)O)CN(C(=O)c4ccc(F)cc4)C3)ccc2c1 — remaining binding (cell-free assay; 1 µM): 100%
Nc1ncc2c(n1)-c1c([nH]c3ccc(C#CC4CC4)cc13)CCCC2 — remaining binding (binding; 1 µM): 91%
CN(C)c1nccc(-c2cnc3ncccn23)n1 — remaining binding (binding; 1 µM): 100%
CSc1cccnc1N1CCN(Cc2nc3ccccc3[nH]2)CC1 — remaining binding (cell-free assay; 1 µM): 100%
